Screens deposited in PubChem by several laboratories.
NR3A LBD binder: modulates the human NR3A ligand-binding domain; NR3A LBD differential scanning fluorimetry, Tm shift; 0% = protein alone, 100% = glycine-bound protein; Tm shift relative to glycine control, % at 25 µM; 2.5% of 340,000 active; AID 1259313;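 active = melting temperature shift of at least 10% of the positive control shift, at one fixed dose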
SKN-1 block: C. elegans SKN-1 inhibition; inhibition, % at 21.8 µM; 0.49% of 360,000 active; C. elegans VP596 Pgst-4::GFP/RFP ratio, acrylamide-induced, 24 h;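 active = interference check ratio from 0.5 to 1.5 plus GFP to RFP signal ratio inhibition reaching or exceeding a fixed threshold, cut at about 30% in these data, passing the limit was not always enough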
ADAM10 inh: ADAM10 inhibition, QFRET primary screen; AID 720582; inhibition, % at 7 µM; 0.62% of 370,000 active; O14672; recombinant ADAM10, EDANS/DABCYL FRET peptide cleavage, 3 h;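 active = inhibition above a per-campaign cutoff equal to the mean of compounds falling between control-based bounds plus 3 SD, cut at about 20% in these data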;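 note: 0% = DMSO wells while the 100% control is not disclosed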
MT1-MMP act inh: inhibitors of human MT1-MMP activation | HT1080 RFP-PRO-GFP cells, GFP/RFP ratio fluorescence, overnight; percent of plate control window, DMSO zero | GFP/RFP ratio change, % at 20 µM | 0.061% of 360,000 active | AID 651647;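 active = GFP/RFP ratio change of at least 30% with cell ATP level not reduced by more than half and red fluorescence within 50% of control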
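Assay system: HT1080 cells carrying an RFP-PRO-GFP reporter | Dosing: Single dose of 20 µM compound, 1% DMSO final | Incubation: Cells overnight before dosing, compound overnight, 37 °C, 5% CO2 | Evaluation: GFP/RFP fluorescence ratio | Control set: DMSO and RFP-L50D-GFP cell wells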
MPTP inh: permeability transition pore inhibition; inhibition, % at 10 µM; 1.4% of 360,000 active; isolated mouse mitochondria, Ca2+ swelling absorbance, 30 min;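 active = inhibition of 50% or more, scaled per plate between neutral and stimulator controls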;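 note: 0% = DMSO wells given calcium and 100% = 1 mM EGTA wells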
ADAM17 inh: ADAM17 inhibition, QFRET primary screen; P78536; recombinant ADAM17, EDANS/DABCYL FRET peptide cleavage; inhibition, % at 6.95 µM; 0.83% of 370,000 active; AID 720648;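 active = inhibition above the mean of compounds lying between control limits plus 3 SD, set per campaign, cut at about 8.5% in these data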;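 note: 0% = DMSO-only wells as the low control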
Target sequence (P78536 215-824 limits assumed): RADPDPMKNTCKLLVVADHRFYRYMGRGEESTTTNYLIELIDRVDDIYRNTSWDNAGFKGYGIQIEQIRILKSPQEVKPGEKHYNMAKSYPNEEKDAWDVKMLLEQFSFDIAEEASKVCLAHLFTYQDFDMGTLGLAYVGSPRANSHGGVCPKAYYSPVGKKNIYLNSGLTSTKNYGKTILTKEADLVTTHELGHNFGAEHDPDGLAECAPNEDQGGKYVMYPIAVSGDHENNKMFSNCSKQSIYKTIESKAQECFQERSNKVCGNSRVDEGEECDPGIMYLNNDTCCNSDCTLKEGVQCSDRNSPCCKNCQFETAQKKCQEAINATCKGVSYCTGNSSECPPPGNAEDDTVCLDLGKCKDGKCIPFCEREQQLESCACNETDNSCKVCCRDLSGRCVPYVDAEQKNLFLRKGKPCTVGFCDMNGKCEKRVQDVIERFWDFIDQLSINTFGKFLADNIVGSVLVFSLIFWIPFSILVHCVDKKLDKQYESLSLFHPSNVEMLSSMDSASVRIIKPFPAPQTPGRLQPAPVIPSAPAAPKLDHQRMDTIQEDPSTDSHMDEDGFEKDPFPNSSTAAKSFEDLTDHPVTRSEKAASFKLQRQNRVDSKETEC
Numbers without * were called inactive; i = inactive; . = not tested or not shown. Most compounds without a hit are left out; they make up all but 4.7% or so of the library.

SMILES	NR3A LBD binder	SKN-1 block	ADAM10 inh	MT1-MMP act inh	MPTP inh	ADAM17 inh
Cc1[nH]nc(-c2ccc(OCc3cnn(-c4ccccc4)c3)cc2O)c1Oc1ccc(F)cc1	20*	1	9	-3	6	-2
CC(=O)CSc1ccc(-c2nc3cc(C)c(C)cc3[nH]2)cn1	-3	10	-123	11	-2	-40
O=C1/C(=C\c2ccc(O)cc2)SC(=S)N1Cc1ccccc1	34*	-1	8	-151	27	0
CCC(OC(=O)C(CC(C)C)NC(=O)c1ccccc1)C(=O)Nc1nnc(C)s1 (centres undefined)	-1	17	5	-1	0	-1
CC1CCCC(C)N1CCCNC(=O)CN1C(=O)COc2ccc(S(=O)(=O)N3CCOCC3)cc21 (centres undefined)	-1	9	-4	-5	0	0
CN1Cc2sc(NC(=S)NC(=O)c3ccccc3)c(C#N)c2CC1(C)C	1	.	-97	.	.	-39
CC(NC(=O)c1cccc(N2CCCC2=O)c1)c1ccc2c(c1)OCCO2 (centres undefined)	-1	2	4	4	-9	3
C=CCN1C(=O)/C(=C/c2ccc(OCC(=O)O)cc2)S/C1=N/c1nccs1	1	-3	2	2	1	-2
CCN(CC(=O)NCc1ccc(F)cc1)C(=O)COc1ccc2ccccc2c1	10*	21	0	2	3	-2
Cc1ccc2nc(-c3sc4nc(C)ccc4c3N)[nH]c2c1	25*	24	i	10	0	-185
N#C/C(=C\c1ccc(N2CCOCC2)cc1)c1ccccc1	-2	48*	2	-1	0	3
CC(=O)c1cccc(NC(=O)CCS(=O)(=O)c2cc3c(cc2C)NC(=O)CO3)c1	53*	12	4	2	-1	1
Cc1ccc(NC2Sc3ccccc3NC2=O)cc1 (centres undefined)	13*	4	4	-8	-5	-1
O=[N+]([O-])c1ccc(CSc2nnc(SCc3ccccc3)s2)cc1	-2	11	8	-1	4	4
COc1ccc(CN(C(=O)CSc2nnc(-c3c[nH]c4ccccc34)o2)c2ccc(F)cc2)cc1OC	-1	30	22*	-29	3	8
CC(=O)n1cc(/C=N/NC(=O)c2ccccc2O)c2ccccc21	32*	6	-28	0	0	-8
Cc1ccc(/C=N/NC(=O)CCCOc2ccc(Cl)cc2Cl)cc1	12*	0	12	-4	2	6
O=C(Cc1ccc2c(c1)OCCO2)c1c(O)cc(O)cc1O	3	0	5	27	6	2
Cc1ccc(CN2C(=O)N/C(=C\c3ccc(N4CCOCC4)cc3)C2=O)cc1	17*	6	0	-3	-7	1
NC1=NC(=Nc2cccc(S(N)(=O)=O)c2)c2ccccc21	0	-8	3	-2	2	0
CCOC(=O)c1sc(-c2ccccc2)cc1NC(=O)Nc1ccccc1	16*	7	-2	-5	8	-4
N#Cc1c(SCC(=O)Nc2nc3ccc(Br)cc3s2)sc2c(O)cc(=O)[nH]c12	18*	21	-12	-7	-1	-1
COC(=O)C1=C(C)N(Cc2ccc(Br)cc2)C(=S)NC1c1cccc(Br)c1 (centres undefined)	.	.	3	.	.	1
COc1ccccc1-n1cc([C@@H]2C[C@H]3CN(c4ccccc4)C(=O)[C@]34CCCN24)cn1	0	40*	-3	-29	-2	-2
COc1ccc(OC)c(NC(=O)c2cc(-c3cc(C)cc(C)c3O)n[nH]2)c1	20*	-18	-7	-2	3	-4
Cc1ccc(Nc2nnc(SCc3nc4ccccc4c(=O)[nH]3)s2)cc1	5	1	3	-2	4	-1
CSCCC(NC(=O)c1ccccc1Cl)C(=O)OCC(=O)N1CCCC1=O (centres undefined)	-1	14	-6	-1	1	2
COc1ccc(-c2cnnc(N/N=C/c3ccc(-c4ccc([N+](=O)[O-])cc4)o3)n2)cc1	19*	-10	0	-3	0	1
